Calls of active or inactive are those of the source. The rule behind the calls is not given here.
Assays:
Rattus norvegicus [1] = assay: Antihyperglycemic effect in iv dosed STZ- induced diabetic Wistar rat model assessed as reduction in plasma glucose level measured after 30 mins; format: functional, organism-based
Summary of the method: (§1)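 Fasting STZ-diabetic rats (60 mg/kg iv, 2 weeks earlier; glucose ≥20 mmol/L) got a single tail-vein bolus (5.0-20.0 mg/kg in normal saline). Vehicle controls received the same volume. Tail-vein blood was drawn 30 min later under pentobarbital (30.0 mg/kg ip). Plasma glucose was measured by enzymatic kit at 37 °C for 10 min, run in duplicate. n = 8 per group; mean ± SEM.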

[2] = target: Solute carrier family 2, facilitated glucose transporter member 4 (Rattus norvegicus) (UniProt P19357); assay: Induction of GLUT4 protein level in STZ- induced diabetic Wistar rat soleus muscle at 15 mg/kg, iv tid every 8 hrs for 3 days by Western blot relative to beta-tubulin expression
Rattus norvegicus [3] = species: Rattus norvegicus; assay: Antihyperglycemic activity against STZ- induced diabetic Wistar rat soleus muscle assessed as 2-[1-14C]-deoxy-D-glucose uptake after 30 mins; format: functional, tissue-based
Summary of the method: (§2)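 Soleus muscle strips ([…]) from rats made diabetic with STZ (60 mg/kg iv), used 2 weeks later. Strips were preincubated 30 min in KRBB (37 °C, pH 7.4, 1 mmol/L glucose, 1% fatty acid-free BSA, 5% CO2 in O2), then exposed to test agent 30 min. Next came 2-[1-14C]-deoxy-D-glucose (1 µCi/mL) for 5 min. Strips were dissolved in NaOH and counted by β-counting. Nonspecific uptake was defined with 20 µmol/L cytochalasin B and subtracted. Results are given as % of KRBB-only basal uptake. The 1 nmol/L insulin reference was run the same way.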

Rattus norvegicus [4] = assay: Antihyperglycemic effect in STZ- induced diabetic Wistar rat model assessed as reduction in plasma glucose level at 15 mg/kg, iv measured after 30 mins; format: functional; design: scale not given: the % may be the effect or the level left; summary of the method: as §1
Rattus norvegicus [5] = assay: Induction of GLUT4 mRNA level in STZ- induced diabetic Wistar rat soleus muscle at 15 mg/kg, iv tid every 8 hrs for 3 days by Northern blot relative to beta-actin expression; format: functional
Summary of the method: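 Rats received 15.0 mg/kg iv tid (every 8 h) for 3 days and were killed fasting. Soleus total RNA (20 µg) was denatured in formaldehyde/formamide at 55 °C and run on a 1.2% agarose/formaldehyde gel. Blots were probed with [α-32P]dCTP-labelled probe at 65 °C for 2 h and washed to 0.1× SSC/0.1% SDS at 40 °C. GLUT4 was normalized to β-actin; n = 4, mean ± SEM.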

Rattus norvegicus [6] = assay: Antihyperglycemic effect in normal Wistar rat assessed as decrease in plasma glucose level at 15 mg/kg, iv measured after 15 mins of glucose challenge by intravenous glucose challenge test
Rattus norvegicus [7] = assay: Induction of GLUT4 protein level in STZ- induced diabetic Wistar rat soleus muscle at 15 mg/kg, iv tid every 8 hrs for 3 days by Western blot relative to vehicle treated normal rat; format: functional
Summary of the method: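 Same 3-day tid 15.0 mg/kg iv regimen. Soleus homogenate (50 µg protein) was run on 10% SDS-PAGE and transferred to PVDF. Blots were probed overnight at 4 °C with mouse anti-rat GLUT4 (1:1000); β-tubulin (1:500) served as loading control. Detection was by peroxidase secondary and ECL, with densitometry at 45 kDa (GLUT4) and 50 kDa (β-tubulin). n = 4.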

[8] = Antihyperglycemic activity against STZ- induced diabetic Wistar rat soleus muscle assessed as 2-[1-14C]-deoxy-D-glucose uptake at 0.01 umol/L after 30 mins relative to control; format: functional; summary of the method: as §2
Rattus norvegicus [9] = assay: Antihyperglycemic effect in normal Wistar rat assessed as reduction in plasma glucose level at 15 mg/kg, iv measured after 30 mins by intravenous glucose challenge test
Rattus norvegicus [10] = assay: Antihyperglycemic effect in normal Wistar rat assessed as decrease in plasma glucose level at 15 mg/kg, iv measured after 5 mins of glucose challenge by intravenous glucose challenge test
[11] = Antihyperglycemic activity against STZ- induced diabetic Wistar rat soleus muscle assessed as 2-[1-14C]-deoxy-D-glucose uptake at 100 umol/L after 30 mins relative to control; format: functional; summary of the method: as §2
Rattus norvegicus [12] = assay: Antihyperglycemic effect in STZ- induced diabetic Wistar rat model assessed as reduction in plasma glucose level at 20 mg/kg, iv measured after 30 mins; format: functional, organism-based; design: dose 20 mg/kg; summary of the method: as §1
Rattus norvegicus [13] = assay: Antihyperglycemic effect in STZ- induced diabetic Wistar rat model assessed as decrease in plasma glucose level at 15 mg/kg, iv tid every 8 hrs for 3 days; format: functional
Summary of the method: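 STZ-diabetic rats were dosed at 15.0 mg/kg iv into the tail vein every 8 h (tid) for 3 days. Vehicle-treated diabetic and normal rats served as comparisons. Plasma glucose was measured in fasting animals after the final dose.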

## O=c1c(-c2ccc(O)cc2)coc2c([C@@H]3O[C@H](CO)[C@@H](O)[C@H](O)[C@H]3O)c(O)ccc12 [PUERARIN]
Rattus norvegicus [1]
  Activity: Dose-dependent effect
[2]
  Activity: 0.88 a.u.
Rattus norvegicus [3]
  Activity: Dose-dependent effect
Rattus norvegicus [4]
  Activity: 33.5%
Rattus norvegicus [5]
  Activity: 1.01 a.u.
Rattus norvegicus [6]
  Activity: Active
Rattus norvegicus [7]
  Activity: 80%
[8]
  Activity: 108%
Rattus norvegicus [9]
  Activity: 3.9 mmol/L
Rattus norvegicus [10]
  Activity: 13.4 mmol/L
[11]
  Activity: 145%
Rattus norvegicus [12]
  Activity: Active
Rattus norvegicus [13]
  Activity: 16.5 mmol/L
